Assay results taken from ChEMBL document CHEMBL4411269, “Required Immunoproteasome Subunit Inhibition Profile for Anti-Inflammatory Efficacy and Clinical Candidate KZR-616 ((2 S,3 R)- N-(( S)-3-(Cyclopent-1-en-1-yl)-1-(( R)-2-methyloxiran-2-yl)-1-oxopropan-2-yl)-3-hydroxy-3-(4-methoxyphenyl)-2-(( S)-2-(2-morpholinoacetamido)propanamido)propenamide)” (J Med Chem, 2018).
The source made the active and inactive calls. No cut-off for these calls is given here.

Legend:
[1] = species: Mus musculus; experiment: Selectivity ratio of IC50 for proteosome beta 5 in mouse A20 cells to IC50 for LMP7 in mouse A20 cells; type: cell-based
How it was run: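 Mouse A20 B-cell lymphoma cell lysate (1 mg/mL, hypotonic 20 mM Tris pH 8, 5 mM EDTA) treated with serially diluted compound for 1 h at 25 °C. Then 5 μM biotinylated active-site probe for 2 h at 25 °C, guanidine denaturation and streptavidin bead capture. Subunit-specific antibody and HRP chemiluminescence, signal normalized to protein, IC50 from percent activity versus DMSO controls.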

[2] = test system: PBMC; experiment: Antiinflammatory activity in human PBMC assessed as reduction in anti-CD3/CD28 antibody-stimulated TNF-alpha expression at 125 nM preincubated for 1 hr followed by anti-CD3/CD28 antibody stimulation measured after 24 hrs by ELISA; type: functional, cell-based
How it was run: (§1)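 Healthy-donor PBMC, thawed from cryopreservation, 250 000 cells/well in RPMI 1640/5% FBS. Pretreated 1 h at 37 °C with compound alone or combined (0.1% DMSO final), washed 4 times, then stimulated 24 h with anti-CD3 and anti-CD28 antibodies. TNFα and IFNγ in supernatants by electrochemiluminescent ELISA; expressed relative to DMSO-treated controls (n = 6).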

[3] = test system: PBMC; experiment: Antiinflammatory activity in human PBMC assessed as reduction in anti-CD3/CD28 antibody-stimulated IFN-gamma expression at 125 nM preincubated for 1 hr followed by anti-CD3/CD28 antibody stimulation measured after 24 hrs by ELISA; type: functional, cell-based; how it was run: as §1
[4] = test system: PBMC; experiment: Antiinflammatory activity in human PBMC assessed as reduction in anti-CD3/CD28 antibody-stimulated TNF-alpha expression at 125 nM preincubated for 1 hr followed by anti-CD3/CD28 antibody stimulation measured after 24 hrs in presence of KZR-504 by ELISA; type: functional, cell-based; how it was run: as §1
[5] = test system: Mus musculus; experiment: In vivo inhibition of LMP7 in Balb/c mouse splenocytes at 20 mg/kg, iv followed by dosing repeat on day 6, 8, 11, 13 and 15 and measured on 1 hr post last dose; type: functional, organism-based
How it was run: (§2)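 BALB/c mice dosed iv bolus in 10% sulfobutyl ether−β-cyclodextrin/10 mM sodium citrate pH 3.5; tissues taken 1 h after administration. Splenocytes strained and red cells lysed; kidney frozen, then bead-homogenized. Hypotonic lysate (20 mM Tris pH 8, 5 mM EDTA) at 1 mg/mL (spleen) or 5 mg/mL (kidney) run in the ProCISE active-site ELISA. Background-subtracted, protein-normalized activity relative to vehicle animals; n = 3.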

[6] = test system: Mus musculus; experiment: In vivo inhibition of MECL-1 in Balb/c mouse splenocytes at 20 mg/kg, iv followed by dosing repeat on day 6, 8, 11, 13 and 15 and co-treated with 5 mg/kg, iv KZR-504 and measured on 1 hr post last dose; type: functional, organism-based; how it was run: as §2
[7] = test system: Mus musculus; experiment: Antiarthritic activity in type 2 collagen antibody/LPS induced Balb/c mouse assessed as reduction in disease burden at 20 mg/kg, iv followed by dosing repeat on day 6, 8, 11, 13 and 15 and measured until day 18; type: functional, organism-based
How it was run: (§3)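 CAIA in 7−8 week old female BALB/c mice on breeder chow. Induced with 1.75 mg of a 5-antibody anti-type II collagen cocktail iv on day 0, then 25 μg LPS ip on day 3. Dosed as single iv boluses in 10% (w/v) sulfobutyl ether−β-cyclodextrin/10 mM sodium citrate (pH 3.5); vehicle-treated group included.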

[8] = test system: Mus musculus; experiment: Antiarthritic activity in type 2 collagen antibody/LPS induced Balb/c mouse assessed as reduction in disease burden at 20 mg/kg, iv followed by dosing repeat on day 6, 8, 11, 13 and 15 and co-treated with 5 mg/kg, iv KZR-504 and measured until day 18; type: functional, organism-based; how it was run: as §3
[9] = Toxicity in Balb/c mouse assessed as change in body weight at 20 mg/kg, iv followed by dosing repeat on day 6, 8, 11, 13 and 15 and measured until day 18; type: organism-based; conditions: in vivo
[10] = Toxicity in Balb/c mouse assessed as effect on cage-side observations at 20 mg/kg, iv followed by dosing repeat on day 6, 8, 11, 13 and 15 and measured until day 18; type: organism-based; conditions: in vivo
[11] = biological target: T1, Proteasome subunit beta type-10 (Homo sapiens) (UniProt P40306); experiment: Inhibition of MECL1 in human PBMC at 125 nM by ELISA
T1 sequence (whole entry): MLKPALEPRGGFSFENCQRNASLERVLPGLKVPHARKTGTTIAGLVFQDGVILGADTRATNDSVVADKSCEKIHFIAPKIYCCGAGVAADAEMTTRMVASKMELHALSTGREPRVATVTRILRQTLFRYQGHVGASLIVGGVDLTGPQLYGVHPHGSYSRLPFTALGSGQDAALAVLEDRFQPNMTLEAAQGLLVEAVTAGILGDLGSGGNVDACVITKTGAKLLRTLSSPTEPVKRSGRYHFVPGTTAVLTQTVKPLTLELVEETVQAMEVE
How it was run: (§4)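 Cryopreserved healthy-donor human PBMC in RPMI 1640 with 5% heat-inactivated FBS, exposed to compound (0.1% DMSO final) for 1 h at 37 °C, 5% CO2, then washed. Subunit-specific active-site occupancy read by ProCISE: biotinylated active-site probe binding, denaturation, streptavidin capture, subunit-specific antibody and HRP chemiluminescence. Signal normalized to protein and expressed relative to DMSO controls.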

[12] = test system: PBMC; experiment: Cytotoxicity in human PBMC assessed as reduction in cell viability at 250 nM relative to control; type: cell-based
[13] = biological target: T2, Proteasome subunit beta type-8 (Homo sapiens) (UniProt P28062); experiment: Inhibition of LMP7 in human PBMC at 250 nM by ELISA; how it was run: as §4
T2 sequence (whole entry): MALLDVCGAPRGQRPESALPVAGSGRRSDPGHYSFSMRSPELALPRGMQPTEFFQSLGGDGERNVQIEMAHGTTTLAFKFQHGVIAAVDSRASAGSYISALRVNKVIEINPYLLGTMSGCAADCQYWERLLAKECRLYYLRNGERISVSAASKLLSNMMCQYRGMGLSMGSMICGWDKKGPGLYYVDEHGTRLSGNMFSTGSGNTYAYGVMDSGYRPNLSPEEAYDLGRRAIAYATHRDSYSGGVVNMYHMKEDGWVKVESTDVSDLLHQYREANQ

[14] = biological target: T3, Proteasome subunit beta type-9 (Homo sapiens) (UniProt P28065); experiment: Inhibition of LMP2 in human PBMC at 250 nM by ELISA; how it was run: as §4
T3 sequence (whole entry): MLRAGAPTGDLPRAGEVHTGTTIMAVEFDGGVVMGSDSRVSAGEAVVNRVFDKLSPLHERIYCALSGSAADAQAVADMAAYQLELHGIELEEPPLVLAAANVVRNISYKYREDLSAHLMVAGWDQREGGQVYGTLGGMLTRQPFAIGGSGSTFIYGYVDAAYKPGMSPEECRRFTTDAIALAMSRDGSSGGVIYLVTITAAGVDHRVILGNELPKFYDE

[15] = biological target: T1, Proteasome subunit beta type-10 (Homo sapiens); conditions: at 250 nM

SMILES	Ratio IC50 [1]	Activity [2]	Activity [3]	Activity [4]	inhibition [5]	inhibition [6]	Activity [7]	Activity [8]	Activity [9]	Activity [10]	inhibition [11]	Activity [12] [%]	inhibition [13]	inhibition [14]	inhibition [15]
COc1ccc(C[C@H](NC(=O)[C@@H](C)NC(=O)[C@H]2CC[C@H](O)CC2)C(=O)N[C@@H](CC2=CCCC2)C(=O)[C@@]2(C)CO2)cc1	7	Active	Active	Active	Active	Active	inactive	Active	Non-Toxic	Non-Toxic	Active				
Cc1ccc(CC[C@H](NC(=O)[C@H](Cc2ccccc2)NC(=O)[C@H](CC(C)C)NC(=O)CN2CCCCCC2)C(=O)[C@@]2(C)CO2)cc1												30	Active	Active	Active
